38 sequences from the EternaBench riboswitch data can be followed below.

What is called apparent Kd is a dissociation constant that holds for the conditions of the assay.

For the series, the system named is MS2 coat protein. Description: apparent Kd, MS2 coat protein; higher = weaker binding; RNA-MaP array; tryptophan 2.4 mM where present. The method in brief:
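Designs on Illumina sequencing-chip clusters, transcribed by stalled E. coli RNA polymerase, were exposed to SNAP-549-labelled MS2 coat protein in doubling steps from 0.7 or 1.5 nM up to 3 µM, without and then with constant ligand. The buffer held 100 mM Tris-HCl pH 7.5, 80 mM KCl, 4 mM MgCl2, BSA, DTT, yeast tRNA and Tween-20. Apparent Kd values are medians of filtered per-cluster binding-curve fits to green signal normalised to red-channel RNA signal and control-cluster median Fmax.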

The mark [1] stands for this setting: designed as: OFF switch for tryptophan, no ligand.
The mark [2] stands for this setting: ligand present: tryptophan, designed as: OFF switch for tryptophan.
Setting [3] is: designed as: ON switch for tryptophan, no ligand.
Setting [4] is: ligand present: tryptophan, designed as: ON switch for tryptophan.

“GAGUAGAGGACGGCCGCCACUGAACAUGAGGAUCACCCAUGUCGUGAUCCGUUACCUAAAGAAGAUAGGACCGGGUCAUGUACUC”: the “apparent Kd” value under setting [1] was found to be 27.3 nM and the “apparent Kd” value under setting [2] was found to be 28.7 nM.

Turning to “UAUCGUCAGACGGCCGCCACUAGAACAUGAGGAUCACCCAUGUAAGUGGCCGGUCUCCUCAUGACUAGGACCGGGUCUGACGAAU”, the “apparent Kd” value is 8.69 nM under setting [1] and 9.94 nM under setting [2].

Consider “AGUUUGGACUCGGCCGCCACUCGUGAUGCUUUGGCACAUGAGGAUCACCCAUGUGGUCGGCCUUAGAGGACCGGGAGUACCAGCC”, for which the “apparent Kd” value is, setting by setting: under setting [3], 405 nM; under setting [4], 43 nM.

Regarding “AGCGUGCAUAGGAAAACUAUGUACGCAAAUCGAGGACCGGUACGGCCGCCACUCGUCCUCAACAUGAGGAUCACCCAUGUAAUAA”, the “apparent Kd” value by setting is: under setting [1], 19.9 nM; under setting [2], 34.7 nM.

With “AUUGUCGUGUCGGCCGCCACUGUCAUGGUUUUCGUGGAAAACAUGAGGAUCACCCAUGUAAUUGACAGGACCGGGACAUGGCGGC”, the “apparent Kd” value turned out to be 9.29 nM under setting [1] and 10.4 nM under setting [2].

On to “GCGUGGUCUGCGGCCGCCACUCAAGGAGCUACAUAGCUCCUAGACAUGAGGAUCACCCAUGUCGCGAGGACCGGGUAGAUUCUCC”, for which the “apparent Kd” value under setting [3] came to 96 nM and the “apparent Kd” value under setting [4] was 30.8 nM.

Turning to “UCGUUUUAGUCGGCCGCCACUGUAUGCAUGUUUAACAUGAGGAUCACCCAUGUCCCGUUCUAUUUCAGGACCGGGACGUAAUCGA”, the “apparent Kd” value worked out at 525 nM under setting [3] and 344 nM under setting [4].

As for “CACGCACGAUCGGCCGCCACUCAUGUAGCUUACAUGAGGAUCACCCAUGUAUUUUCUUUCUUAUAGAGGACCGGGAUCGUGCGUG”, the “apparent Kd” value is, setting by setting: under setting [3], 17.6 nM; under setting [4], 15.3 nM.

As to “AAUUAUCAGUCGGCCGCCACUGACACAUGAGGAUCACCCAUGUAACUUGGGUUAAAUUUAAUAAACAGGACCGGGACAAAGGCUA”, the “apparent Kd” value under setting [1] worked out at 186 nM and the “apparent Kd” value under setting [2] is 184 nM.

“CUCAUCCACGCGGCCGCCACUAUUUUUAGGUGUGGGUGUGACGUAUUACAUGAGGAUCACCCAUGUAGGACCGGGCGUGGAUGAG”: the “apparent Kd” value came to 385 nM under setting [1] and 485 nM under setting [2].

Take “UAAUCAGUGCCGGUUCUCGGAUCCUCAUGUCGAGGACCGGUACGGCCGCCACUCGGAACAUGAGGAUCACCCAUGUAAUAAUAAU”: the “apparent Kd” value was determined as 97.3 nM under setting [1] and 92.7 nM under setting [2].

Take “CUACAUUUGUAGAAACCGGUCAACAAUAAUCGAGGACCGGUACGGCCGCCACUCGUAUAAUUUAAUACAUGAGGAUCACCCAUGU”: the “apparent Kd” value reads like this: under setting [3], 14.9 nM; under setting [4], 15.4 nM.

“AACGCGGUGAUGGUAGCCGGACGCUAGGUACGAGGACCGGUACGGCCGCCACUCGGAGUCCUACGACAUGAGGAUCACCCAUGUA”: the “apparent Kd” value amounted to 127 nM under setting [3] and 67.5 nM under setting [4].

For “AGUUACUCGAACAUGGUUGACGAGUGGCAACGAGGACCGGUACGGCCGCCACUCGAAUAAACAUGAGGAUCACCCAUGUACAAAU”, the “apparent Kd” value worked out at 135 nM under setting [3] and 104 nM under setting [4].

As to “CCUCAAUAGACGGCCGCCACUGAGACAUGAGGAUACAUGAGGAUCACCCAUGUGGGUGUGUCACGCAGGACCGGGUCAAGACCCG”, the “apparent Kd” value came out at 523 nM under setting [3] and 514 nM under setting [4].

Consider “CUUGGCUGUGCGGCCGCCACUGACUCAUCCUGCAUUACAUGAGGAUCACCCAUGUUGCGGCCUCCCAGGACCGGGCAUAGCCUGC”, for which the “apparent Kd” value is 390 nM under setting [3] and 91.3 nM under setting [4].

As for “AAUUUAUGGUUCUUGAUGUAGUAUCUAUUUCGAGGACCGGUACGGCCGCCACUCGUAAAUUACAUGAGGAUCACCCAUGUUAGCU”, the “apparent Kd” value under setting [1] is 24.6 nM and the “apparent Kd” value under setting [2] is 29.5 nM.

Turning to “ACGUUGAAGUCGGCCGCCACUGAUUUCAUGUUCAACAUGAGGAUCACCCAUGUACCUUAUGUUAACAGGACCGGGACGUAUACGA”, the “apparent Kd” value came to 479 nM under setting [3] and 117 nM under setting [4].

As to “AACAUGAGGAUCACCCAUGUCCCAUGUGAACGAGGACCGGUACGGCCGCCACUCGACUGAGGCGGCACAUGAGGAUCACCCACAU”, the “apparent Kd” value is, setting by setting: under setting [3], 170 nM; under setting [4], 314 nM.

Turning to “AAUUAAACAUCGGCCGCCACUUACUCAUGAGGUAACAACAUGAGGAUCACCCAUGUUUGAGGAUCAAGGACCGGGAUGUAAUUUU”, the “apparent Kd” value is, setting by setting: under setting [3], 29.8 nM; under setting [4], 22.2 nM.

Take “AAUAUAUAGACGGCCGCCACUGGAACCAAUACAUGAGGAUCACCCAUGUGAAAAGGAUAGGUUCACAGGACCGGGUCUUCAUGUA”: the “apparent Kd” value runs as follows: under setting [3], 25.7 nM; under setting [4], 9.99 nM.

As to “GGUUACUCUACGGCCGCCACUGAUAAAUAAUAAACCUGUACAUAAACAUGAGGAUCACCCAUGUACAGGACCGGGUAGUGUAACC”, the “apparent Kd” value reads like this: under setting [3], 32.8 nM; under setting [4], 24.1 nM.

Consider “UUAUAAGUACCGGUCCUCAGAUCCUCAUGACGAGGACCGGUACGGCCGCCACUCGAAACAUGAGGAUCACCCAUGUAAUAAUAUU”, for which the “apparent Kd” value by setting is: under setting [1], 22.1 nM; under setting [2], 20 nM.

Regarding “AUAAUAAUCAUGGGUGAAGGUCCUCGCAAACGAGGACCGGUACGGCCGCCACUCGAACAUGAGGAUCACCCAUGUGUGAGGACCU”, the “apparent Kd” value under setting [3] amounted to 58.8 nM and the “apparent Kd” value under setting [4] is 36.9 nM.

Turning to “AAUAAUAAGGCGGCCGCCACUACACAUGAGGAUCACCCAUGUCUCGCGGGCUUGCGUUGGGAAUGUAGGACCGGGCCAAUAAUAA”, the “apparent Kd” value by setting is: under setting [1], 24.3 nM; under setting [2], 18.3 nM.

With “UAUUAUCAGUCGGCCGCCACUGACACAUGAGGAUCACCCAUGUAAUUUGGGUUAUAUAGAAAAUACAGGACCGGGACUAAGGCUA”, the “apparent Kd” value amounted to 260 nM under setting [1] and 276 nM under setting [2].

Turning to “AACAUGAGGAUCACCCAUGUGUCCUCGAAACGAGGACCGGUACGGCCGCCACUCGAAAUAAGCUGUUGACGAAAAGUCAGCAGCA”, the “apparent Kd” value amounted to 281 nM under setting [1] and 501 nM under setting [2].

As for “ACAUUAGCCACGGCCGCCACUGCCUUAUGAUUAUAAGGAUUAAUGAACAUGAGGAUCACCCAUGUCAGGACCGGGUGCCUACCAU”, the “apparent Kd” value reads like this: under setting [3], 22 nM; under setting [4], 20.7 nM.

In the case of “GAGCUCGUGGACUGGCGUGCUCCGCUCCGUCGAGGACCGGUACGGCCGCCACUCGACAUGAGGAUCACCCAUGUGUGAGCUCGCG”, the “apparent Kd” value reads like this: under setting [1], 62.5 nM; under setting [2], 30.6 nM.

As for “AUUCAUGGAAACAUGACAUACAUAACCGGUCGAGGACCGGUACGGCCGCCACUCGGUUGGUGGCACAUGAGGAUCACCCAUGUUA”, the “apparent Kd” value under setting [3] turned out to be 23.9 nM and the “apparent Kd” value under setting [4] amounted to 26.4 nM.

Turning to “AACAUGAGGAUCACCCAUGUGUCCUCGAAACGAGGACCGGUACGGCCGCCACUCGAAGCAUGUUGACGAAAAGUCAGCAUGCAAA”, the “apparent Kd” value was determined as 318 nM under setting [1] and 1060 nM under setting [2].

With “CUAUAUAUAUCGGCCGCCACUUACUCAUGAGGUAACAACAUGAGGAUCACCCAUGUUUGAGGAUCAAGGACCGGGAUAUAUAUAG”, the “apparent Kd” value under setting [3] was determined as 27.4 nM and the “apparent Kd” value under setting [4] turned out to be 16.6 nM.

Consider “UUUUACGGCGAUCUGGGUUUACCAGAUCGGCGAGGACCGGUACGGCCGCCACUCGUGUUUCUUUGACAUGAGGAUCACCCAUGUA”, for which the “apparent Kd” value runs as follows: under setting [3], 26.9 nM; under setting [4], 16.2 nM.

Regarding “AUAACCCUUGACUAAAACACUAAAUCAGUUCGAGGACCGGUACGGCCGCCACUCGUGUCAAGACAUGAGGAUCACCCAUGUACCU”, the “apparent Kd” value is, setting by setting: under setting [3], 35.8 nM; under setting [4], 23.3 nM.

In the case of “UUCGUAUUGUCGGCCGCCACUGCAACAUGAGGAUCACCCAUGUAAGAAUGGUUGUAAAUAUAUUACAGGACCGGGACAAUAGUAA”, the “apparent Kd” value under setting [1] stood at 17.6 nM and the “apparent Kd” value under setting [2] is 51.6 nM.

For “GCUAGGUCAUCGGCCGCCACUAUUAGUGGUUCGAACAUGAGGAUCACCCAUGUGCCACAUGCGCAUAGGACCGGGAUGACCUAGC”, the “apparent Kd” value runs as follows: under setting [3], 12.7 nM; under setting [4], 9.42 nM.

For the sequence “AGUUAUUCGAACAUGGUUGACGAGUGGCAACGAGGACCGGUACGGCCGCCACUCGAAUAAACAUGAGGAUCACCCAUGUACAAAU”, the “apparent Kd” value under setting [3] was 342 nM and the “apparent Kd” value under setting [4] stood at 287 nM.

For the sequence “GGAGUAGAUGCGGCCGCCACUUUCUCAAGACACUACAUGAGGAUCACCCAUGUCCAUUCUACACUAAGGACCGGGCAUCCCAUGG”, the “apparent Kd” value is, setting by setting: under setting [3], 54.3 nM; under setting [4], 39.5 nM.
